The target in assay [1] is T1, Tyrosine-protein phosphatase non-receptor type 1 (Homo sapiens) (UniProt P18031).
T1 sequence (whole entry): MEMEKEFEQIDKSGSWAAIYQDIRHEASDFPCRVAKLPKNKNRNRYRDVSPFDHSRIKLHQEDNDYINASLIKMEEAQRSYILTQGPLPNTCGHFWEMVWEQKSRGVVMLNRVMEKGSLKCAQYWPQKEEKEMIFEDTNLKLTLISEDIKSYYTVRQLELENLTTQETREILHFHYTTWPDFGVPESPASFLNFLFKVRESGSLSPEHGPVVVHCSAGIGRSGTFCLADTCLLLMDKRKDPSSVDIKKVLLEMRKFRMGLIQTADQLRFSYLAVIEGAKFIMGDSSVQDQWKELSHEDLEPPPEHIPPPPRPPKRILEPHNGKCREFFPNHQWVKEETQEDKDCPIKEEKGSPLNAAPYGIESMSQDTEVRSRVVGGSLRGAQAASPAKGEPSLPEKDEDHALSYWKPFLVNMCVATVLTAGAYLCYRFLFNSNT
Description: Inhibition of recombinant human PTP1B (1 to 322 residues) expressed in Escherichia coli using pNPP as substrate incubated for 10 mins measured for 30 mins by spectrometric analysis. Put shortly: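 Enzyme (1 mg/mL stock) was mixed with sample in DMSO and 4 mM pNPP stock in 25 mM Tris-HCl pH 7.5, 1 mM EDTA, 2 mM b-mercaptoethanol and 1 mM DTT.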

The target in assay [2] is T1, Tyrosine-protein phosphatase non-receptor type 1 (Homo sapiens). The settings on record: 457.3 to 1829.3 uM.
Assay [3] shares this target. Nature of the assay: Competitive inhibition of recombinant human PTP1B (1 to 322 residues) expressed in Escherichia coli at 52.6 to 210.6 uM using pNPP as substrate by Line-weaver burk plot method. In a few lines:
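PTP1B activity was followed by pNPP hydrolysis at 405 nm in 25 mM Tris-HCl pH 7.5 with 1 mM EDTA, 2 mM b-mercaptoethanol and 1 mM DTT, at 37 °C, with compound added in DMSO. Initial velocities were taken across substrate and inhibitor concentrations. Km and Vmax came from Lineweaver-Burk plots, with Dixon plots also used, and the Kik/Kiv ratio was calculated after Yang et al.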

The target is the same in assay [4]. The settings on record: 0.47 uM.
The target is the same in assay [5]. The conditions noted are these: 12.4 to 49.6 uM.
Assay [6] shares this target. The settings on record: 49.5 to 198.1 uM.
The target is the same in assay [7]. The settings on record: 11.7 to 47.1 uM.
The target is the same in assay [8]. Description: Competitive inhibition of recombinant human PTP1B (1 to 322 residues) expressed in Escherichia coli at 11.8 to 47.2 uM using pNPP as substrate by Line-weaver burk plot method. In a few lines: (§1)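 Kinetics with pNPP substrate in 25 mM Tris-HCl (pH 7.5), 1 mM EDTA, 2 mM b-mercaptoethanol, 1 mM DTT, 37 °C. Initial velocities were recorded at several substrate and inhibitor concentrations and read at 405 nm. Vmax and Km came from Lineweaver-Burk plots, and the Kik/Kiv ratio was calculated per Yang et al.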

For assay [9] the target is unchanged. Nature of the assay: Competitive inhibition of recombinant human PTP1B (1 to 322 residues) expressed in Escherichia coli at 99.4 to 397.8 uM using pNPP as substrate by Line-weaver burk plot method. In a few lines:
as §1

The structures appear in SMILES notation. The source made the active and inactive calls. The calls are words filed in the database; no cut-off is given here.

The values that follow come from ChEMBL document CHEMBL4038281, “Competitive protein tyrosine phosphatase 1B (PTP1B) inhibitors, prenylated caged xanthones from Garcinia hanburyi and their inhibitory mechanism” (Bioorg Med Chem, 2017).

For the molecule `CC(C)=CCc1c2c(c(O)c3c1O[C@]14C(=C[C@@H]5C[C@H]1C(C)(C)O[C@@]4(/C=C(/C)CO)C5=O)C3=O)C=CC(C)(C)O2`, in assay [1], the inhibition result was “Dose-dependent effect”. Further, the inhibition entry in assay [2] was “Active”.

In the case of `CO[C@@H]1C2C(=O)c3c(O)c4c(c(CC=C(C)C)c3O[C@@]23[C@H]2C[C@@H]1C(=O)[C@]3(C/C=C(/C)C(=O)O)OC2(C)C)OC(C)(C)C=C4` (stereo not given in full), the inhibition result in assay [1] is “Dose-dependent effect”. In assay [3], the inhibition entry is “Active”.

For the molecule `CC(C)=CCC[C@]1(C)C=Cc2c(O)c3c(c(CC=C(C)C)c2O1)O[C@]12C(=C[C@@H]4C[C@H]1C(C)(C)O[C@@]2(C/C=C(/C)C(=O)O)C4=O)C3=O`, the inhibition entry in assay [1] was “Dose-dependent effect”. Besides, the TDI entry in assay [4] is “Active”. In assay [5], the inhibition entry is “Active”.

Take `CC(C)=CCC/C(C)=C/Cc1c(O)c(CC=C(C)C)c2c(c1O)C(=O)C1=C[C@@H]3C[C@H]4C(C)(C)O[C@@](C/C=C(/C)C(=O)O)(C3=O)[C@@]14O2`: the inhibition entry in assay [1] was “Dose-dependent effect”. Further, the inhibition entry in assay [6] is “Active”.

For the molecule `CO[C@@H]1C2C(=O)c3c(O)c(C/C=C(\C)CCC=C(C)C)c(O)c(CC=C(C)C)c3O[C@@]23[C@H]2C[C@@H]1C(=O)[C@]3(C/C=C(/C)C(=O)O)OC2(C)C` (stereo not given in full), the inhibition result in assay [1] was “Dose-dependent effect”. Further, in assay [7], the inhibition entry is “Active”.

With `CO[C@@H]1C2C(=O)c3c(O)c4c(c(CC=C(C)C)c3O[C@@]23[C@H]2C[C@@H]1C(=O)[C@]3(C/C=C(/C)C(=O)O)OC2(C)C)O[C@](C)(CCC=C(C)C)C=C4` (stereo not given in full), the inhibition entry in assay [1] is “Dose-dependent effect”. Also, in assay [8], the inhibition entry was “Active”.

With `COC1=C2C(=O)c3c(O)c4c(c(CC=C(C)C)c3O[C@@]23[C@H]2C[C@@H]1C(=O)[C@]3(CC=C(C)C)OC2(C)C)O[C@](C)(CCC=C(C)C)C=C4`, in assay [1], the inhibition entry was “Dose-dependent effect”. Besides, in [9], the inhibition result was “Active”.
